Experimental data taken from ChEMBL document CHEMBL3576819, “Design, synthesis, biological evaluation and molecular docking studies of phenylpropanoid derivatives as potent anti-hepatitis B virus agents” (Eur J Med Chem, 2015).
pIC50: −log10 of the molar value.

How the values were obtained:
Hepatitis B virus [1] = experiment: Antiviral activity against Hepatitis B virus infected in human HepG2.2.15 cells assessed as inhibition of HBsAg secretion at 75 uM after 3 days by ELISA; type: functional; conditions: HepG2 2.2.15, 72 h
In short: (§1)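 HepG2.2.15 cells (MEM, 10% FBS, 380 µg/ml G418) seeded at 1×10^5 cells/ml, held 24 h at 37 °C, then treated with various drug concentrations; medium with drug renewed every 3 d for up to 9 d. Culture medium sampled on days 3, 6 and 9, stored at -20 °C, and assayed for secreted antigen. Lamivudine as positive control; IC50 = 50% inhibition of secretion; means of at least two experiments.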

Hepatitis B virus [2] = experiment: Antiviral activity against Hepatitis B virus infected in human HepG2.2.15 cells assessed as inhibition of HBV DNA copies per uL at 150 uM after 6 days by real-time fluorescence quantitative PCR analysis; type: functional; conditions: HepG2 2.2.15, 144 h
Hepatitis B virus [3] = experiment: Antiviral activity against Hepatitis B virus infected in human HepG2.2.15 cells assessed as inhibition of HBeAg secretion at 75 uM after 9 days by ELISA; type: functional; conditions: HepG2 2.2.15, 216 h; in short: as §1
Hepatitis B virus [4] = experiment: Antiviral activity against Hepatitis B virus infected in human HepG2.2.15 cells assessed as inhibition of HBeAg secretion at 37.5 uM after 6 days by ELISA; type: functional; conditions: HepG2 2.2.15, 144 h; in short: as §1
Hepatitis B virus [5] = experiment: Antiviral activity against Hepatitis B virus infected in human HepG2.2.15 cells assessed as inhibition of HBeAg secretion at 150 uM after 9 days by ELISA; type: functional; conditions: HepG2 2.2.15, 216 h; in short: as §1
Hepatitis B virus [6] = experiment: Antiviral activity against Hepatitis B virus infected in human HepG2.2.15 cells assessed as inhibition of HBV DNA copies per uL at 75 uM after 6 days by real-time fluorescence quantitative PCR analysis; type: functional; conditions: HepG2 2.2.15, 144 h
Hepatitis B virus [7] = experiment: Antiviral activity against Hepatitis B virus infected in human HepG2.2.15 cells assessed as inhibition of HBV DNA copies per uL at 150 uM after 3 days by real-time fluorescence quantitative PCR analysis; type: functional; conditions: HepG2 2.2.15, 72 h
Hepatitis B virus [8] = experiment: Antiviral activity against Hepatitis B virus infected in human HepG2.2.15 cells assessed as inhibition of HBsAg secretion by ELISA; type: functional, organism-based; conditions: HepG2 2.2.15; in short: as §1
[9] = Cytotoxicity against human HepG2.2.15 cells assessed as cell death after 9 days by MTT assay; type: cell-based, HepG2 2.2.15
In short: (§2)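 HepG2.2.15 cells (MEM, 10% FBS, 380 µg/ml G418, 37 °C, 5% CO2) seeded at 1×10^5 cells/ml, cultured 24 h, then exposed to various drug concentrations; drug-containing medium renewed every 3 d. OD read at 450 nm after 9 days; percent cell death calculated; CC50 = concentration killing 50% of cells. Means of at least two experiments.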

Hepatitis B virus [10] = experiment: Antiviral activity against Hepatitis B virus infected in human HepG2.2.15 cells assessed as inhibition of HBV DNA copies per uL at 37.5 uM after 9 days by real-time fluorescence quantitative PCR analysis; type: functional; conditions: HepG2 2.2.15, 216 h
Hepatitis B virus [11] = experiment: Antiviral activity against Hepatitis B virus infected in human HepG2.2.15 cells assessed as cell survival at 300 uM after 9 days (reference value: 100%); type: functional; conditions: HepG2 2.2.15, 216 h; in short: as §2
Hepatitis B virus [12] = experiment: Antiviral activity against Hepatitis B virus infected in human HepG2.2.15 cells assessed as inhibition of HBsAg secretion at 300 uM after 9 days by ELISA; type: functional; conditions: HepG2 2.2.15, 216 h; in short: as §1
Hepatitis B virus [13] = experiment: Antiviral activity against Hepatitis B virus infected in human HepG2.2.15 cells assessed as inhibition of HBsAg secretion at 150 uM after 9 days by ELISA; type: functional; conditions: HepG2 2.2.15, 216 h; in short: as §1
Hepatitis B virus [14] = experiment: Antiviral activity against Hepatitis B virus infected in human HepG2.2.15 cells assessed as inhibition of HBV DNA copies per uL at 300 uM after 6 days by real-time fluorescence quantitative PCR analysis; type: functional; conditions: HepG2 2.2.15, 144 h
Hepatitis B virus [15] = experiment: Antiviral activity against Hepatitis B virus infected in human HepG2.2.15 cells assessed as inhibition of HBV DNA copies per uL at 300 uM after 9 days by real-time fluorescence quantitative PCR analysis; type: functional; conditions: HepG2 2.2.15, 216 h
Hepatitis B virus [16] = experiment: Antiviral activity against Hepatitis B virus infected in human HepG2.2.15 cells assessed as inhibition of HBV DNA copies per uL at 150 uM after 9 days by real-time fluorescence quantitative PCR analysis; type: functional; conditions: HepG2 2.2.15, 216 h
Hepatitis B virus [17] = experiment: Antiviral activity against Hepatitis B virus infected in human HepG2.2.15 cells assessed as inhibition of HBsAg secretion at 300 uM after 3 days by ELISA; type: functional; conditions: HepG2 2.2.15, 72 h; in short: as §1
Hepatitis B virus [18] = experiment: Antiviral activity against Hepatitis B virus infected in human HepG2.2.15 cells assessed as inhibition of HBeAg secretion at 300 uM after 3 days by ELISA; type: functional; conditions: HepG2 2.2.15, 72 h; in short: as §1
Hepatitis B virus [19] = experiment: Antiviral activity against Hepatitis B virus infected in human HepG2.2.15 cells assessed as inhibition of HBeAg secretion by ELISA; type: functional, organism-based; conditions: HepG2 2.2.15; in short: as §1
Hepatitis B virus [20] = experiment: Antiviral activity against Hepatitis B virus infected in human HepG2.2.15 cells assessed as inhibition of HBV DNA copies per uL at 37.5 uM after 6 days by real-time fluorescence quantitative PCR analysis; type: functional; conditions: HepG2 2.2.15, 144 h
[21] = Selectivity index, ratio of CC50 for human HepG2.2.15 cells to IC50 for Hepatitis B virus infected in human HepG2.2.15 cells assessed as inhibition of HBsAg secretion; type: functional
In short: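 Selectivity index computed as CC50/IC50, with CC50 from cell death of HepG2.2.15 cells after 9 days of treatment (OD 450 nm) and IC50 from 50% inhibition of HBeAg or HBsAg secretion in the same cells; medium with drug renewed every 3 d.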

Hepatitis B virus [22] = experiment: Antiviral activity against Hepatitis B virus infected in human HepG2.2.15 cells assessed as inhibition of HBeAg secretion at 300 uM after 6 days by ELISA; type: functional; conditions: HepG2 2.2.15, 144 h; in short: as §1
Hepatitis B virus [23] = experiment: Antiviral activity against Hepatitis B virus infected in human HepG2.2.15 cells assessed as inhibition of HBV DNA copies per uL at 75 uM after 3 days by real-time fluorescence quantitative PCR analysis; type: functional; conditions: HepG2 2.2.15, 72 h
Hepatitis B virus [24] = experiment: Antiviral activity against Hepatitis B virus infected in human HepG2.2.15 cells assessed as inhibition of HBV DNA copies per uL at 37.5 uM after 3 days by real-time fluorescence quantitative PCR analysis; type: functional; conditions: HepG2 2.2.15, 72 h
Hepatitis B virus [25] = experiment: Antiviral activity against Hepatitis B virus infected in human HepG2.2.15 cells assessed as inhibition of HBV DNA replication by real-time fluorescence quantitative PCR analysis; type: functional, organism-based; conditions: HepG2 2.2.15
Hepatitis B virus [26] = experiment: Antiviral activity against Hepatitis B virus infected in human HepG2.2.15 cells assessed as inhibition of HBV DNA copies per uL at 75 uM after 9 days by real-time fluorescence quantitative PCR analysis; type: functional; conditions: HepG2 2.2.15, 216 h
Hepatitis B virus [27] = experiment: Antiviral activity against Hepatitis B virus infected in human HepG2.2.15 cells assessed as inhibition of HBeAg secretion at 75 uM after 6 days by ELISA; type: functional; conditions: HepG2 2.2.15, 144 h; in short: as §1
Hepatitis B virus [28] = experiment: Antiviral activity against Hepatitis B virus infected in human HepG2.2.15 cells assessed as inhibition of HBsAg secretion at 150 uM after 6 days by ELISA; type: functional; conditions: HepG2 2.2.15, 144 h; in short: as §1
Hepatitis B virus [29] = experiment: Antiviral activity against Hepatitis B virus infected in human HepG2.2.15 cells assessed as inhibition of HBsAg secretion at 75 uM after 9 days by ELISA; type: functional; conditions: HepG2 2.2.15, 216 h; in short: as §1

| SMILES | inhibition at 75 µM (Hepatitis B virus [1]) | inhibition at 150 µM (Hepatitis B virus [2]) | inhibition at 75 µM (Hepatitis B virus [3]) | inhibition at 37.5 µM (Hepatitis B virus [4]) | inhibition at 150 µM (Hepatitis B virus [5]) | inhibition at 75 µM (Hepatitis B virus [6]) | inhibition at 150 µM (Hepatitis B virus [7]) | pIC50 (Hepatitis B virus [8]) | CC50 at 216 h [9] | inhibition at 37.5 µM (Hepatitis B virus [10]) | viability at 300 µM (Hepatitis B virus [11]) | inhibition at 300 µM (Hepatitis B virus [12]) | inhibition at 150 µM (Hepatitis B virus [13]) | inhibition at 300 µM (Hepatitis B virus [14]) | inhibition at 300 µM (Hepatitis B virus [15]) | inhibition at 150 µM (Hepatitis B virus [16]) | inhibition at 300 µM (Hepatitis B virus [17]) | inhibition at 300 µM (Hepatitis B virus [18]) | pIC50 (Hepatitis B virus [19]) | inhibition at 37.5 µM (Hepatitis B virus [20]) | further results |
| --- | --- | --- | --- | --- | --- | --- | --- | --- | --- | --- | --- | --- | --- | --- | --- | --- | --- | --- | --- | --- | --- |
| COc1cc(/C=C/C(=O)O/N=C/c2ccco2)cc2c1OCO2 | 38.8% | 42.9% | 56.9% | 30.7% | 65.2% | 39.4% | 40.7% | 4.20 | 820 µM | 30.5% | 89.3% | 77.2% | 67.3% | 57.4% | 61.5% | 52% | 66.2% | 59.8% | 4.12 | 27.6% | Ratio CC50/IC50 [21]: 12.9; inhibition at 300 µM (Hepatitis B virus [22]): 62%; inhibition at 75 µM (Hepatitis B virus [23]): 29.4%; inhibition at 37.5 µM (Hepatitis B virus [24]): 19.8%; pIC50 (Hepatitis B virus [25]): 3.85; inhibition at 75 µM (Hepatitis B virus [26]): 39.6%; inhibition at 75 µM (Hepatitis B virus [27]): 37.8%; inhibition at 150 µM (Hepatitis B virus [28]): 58.5%; inhibition at 75 µM (Hepatitis B virus [29]): 57.7% |
| O=C(/C=C/c1ccc2c(c1)OCO2)O/N=C/c1ccccn1 | 58% | 61.6% | 89.8% | 66.5% | 95.9% | 47.6% | 45.8% | 4.85 | 253 µM | 58.4% | 35.1% | 93% | 86.9% | 68.8% | 85.8% | 72.2% | 75.8% | 63.5% | 5.21 | 38.1% | Ratio CC50/IC50 [21]: 17.85; inhibition at 300 µM (Hepatitis B virus [22]): 85.1%; inhibition at 75 µM (Hepatitis B virus [23]): 36.9%; inhibition at 37.5 µM (Hepatitis B virus [24]): 30.4%; pIC50 (Hepatitis B virus [25]): 4.63; inhibition at 75 µM (Hepatitis B virus [26]): 68.7%; inhibition at 75 µM (Hepatitis B virus [27]): 74.8%; inhibition at 150 µM (Hepatitis B virus [28]): 80.5%; inhibition at 75 µM (Hepatitis B virus [29]): 78.4% |
| Nc1ccn([C@@H]2CS[C@H](CO)O2)c(=O)n1 [LAMIVUDINE] | 22% | 66.8% | 34.2% | 12.8% | 45.4% | 58.9% | 46.6% | 3.63 | 568 µM | 69.4% | 75.2% | 60.4% | 55.9% | 71.6% | 86.4% | 81.6% | 37.3% | 30.9% | 3.57 | 38.6% | Ratio CC50/IC50 [21]: 2.42; inhibition at 300 µM (Hepatitis B virus [22]): 39.9%; inhibition at 75 µM (Hepatitis B virus [23]): 46%; inhibition at 37.5 µM (Hepatitis B virus [24]): 40%; pIC50 (Hepatitis B virus [25]): 5.16; inhibition at 75 µM (Hepatitis B virus [26]): 76.7%; inhibition at 75 µM (Hepatitis B virus [27]): 22.1%; inhibition at 150 µM (Hepatitis B virus [28]): 30.7%; inhibition at 75 µM (Hepatitis B virus [29]): 33.1% |
| COc1cc(/C=C/C(=O)O/N=C/c2ccccn2)cc2c1OCO2 | 27.2% | 44.8% | 57.3% | 22.7% | 65.3% | 39.2% | 34.9% | 4.20 | 645 µM | 36.7% | 67.2% | 81.3% | 70% | 52.9% | 67.5% | 54.5% | 58.5% | 54.2% | 4.14 | 26.9% | Ratio CC50/IC50 [21]: 10.27; inhibition at 300 µM (Hepatitis B virus [22]): 75.4%; inhibition at 75 µM (Hepatitis B virus [23]): 28.6%; inhibition at 37.5 µM (Hepatitis B virus [24]): 21.6%; pIC50 (Hepatitis B virus [25]): 4.02; inhibition at 75 µM (Hepatitis B virus [26]): 47.3%; inhibition at 75 µM (Hepatitis B virus [27]): 42.3%; inhibition at 150 µM (Hepatitis B virus [28]): 59.6%; inhibition at 75 µM (Hepatitis B virus [29]): 65.8% |
